Drawing on ChEMBL document CHEMBL4043093, “2-Oxo-3, 4-dihydropyrimido[4, 5-d]pyrimidinyl derivatives as new irreversible pan fibroblast growth factor receptor (FGFR) inhibitors” (Eur J Med Chem, 2017), this text covers Activity for one molecule.

SMILES strings stand for the structures.

For experiment [1], the target named is Tyrosine-protein kinase SYK (Homo sapiens) (UniProt P43405). In words: Inhibition of wild-type human partial length SYK (D354 to N635 residues) expressed in Escherichia coli BL21 assessed as residual activity at 1000 nM after 30 mins by Kinomescan method relative to control.
In experiment [2] the test system is Epidermal growth factor receptor (Homo sapiens), P00533 [G719C]. Nature of the experiment: Inhibition of human partial length EGFR G719C mutant (R669 to V1011 residues) expressed in Escherichia coli BL21 assessed as residual activity at 1000 nM after 30 mins by Kinomescan method relative to control. The method in brief: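 KINOMEscan binding panel of 456 kinases, with the test compound at a single concentration of 1 µM. Read-out is Percent Control.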

Experiment [3] concerns the target Phosphorylase b kinase gamma catalytic chain, liver/testis isoform (Homo sapiens) (UniProt P15735). Nature of the experiment: Inhibition of wild-type human partial length PHKG2 (M1 to W300 residues) expressed in Escherichia coli BL21 assessed as residual activity at 1000 nM after 30 mins by Kinomescan method relative to control.
Experiment [4] has as its target Tyrosine-protein kinase ABL1 (Homo sapiens) (UniProt P00519). Nature of the experiment: Inhibition of wild-type human phosphorylated ABL1 (S229 to K512 residues) expressed in HEK293 cells assessed as residual activity at 1000 nM after 30 mins by Kinomescan method relative to control. The format is cell-based.
The target of experiment [5] is Tyrosine-protein kinase receptor Tie-1 (Homo sapiens) (UniProt P35590). Nature of the experiment: Inhibition of wild-type human partial length TIE1 (T819 to A1138 residues) expressed in Escherichia coli BL21 assessed as residual activity at 1000 nM after 30 mins by Kinomescan method relative to control.
Experiment [6] deals with SRSF protein kinase 2 (Homo sapiens) (UniProt P78362). In words: Inhibition of wild-type human full length SRPK2 (M1 to S686 residues) expressed in Escherichia coli BL21 assessed as residual activity at 1000 nM after 30 mins by Kinomescan method relative to control.
For experiment [7], the target named is Dual specificity tyrosine-phosphorylation-regulated kinase 2 (Homo sapiens) (UniProt Q92630). Nature of the experiment: Inhibition of wild-type human full length DYRK2 (M1 to S528 residues) expressed in HEK293 cells assessed as residual activity at 1000 nM after 30 mins by Kinomescan method relative to control. In kind it is cell-based. The method in brief:
(§1)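 Single-concentration screen at 1 µM across a 456-kinase KINOMEscan panel. The read-out is Percent Control for each kinase.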

The target in experiment [8] is Serine/threonine-protein kinase RIO1 (Homo sapiens) (UniProt Q9BRS2). Nature of the experiment: Inhibition of wild-type human full length RIOK1 (M1 to K568 residues) expressed in Escherichia coli BL21 assessed as residual activity at 1000 nM after 30 mins by Kinomescan method relative to control.
Experiment [9] deals with NUAK family SNF1-like kinase 2 (Homo sapiens) (UniProt Q9H093). In words: Inhibition of wild-type human partial length SNARK (P22 to A333 residues) expressed in HEK293 cells assessed as residual activity at 1000 nM after 30 mins by Kinomescan method relative to control. The format is cell-based.
Experiment [10] has as its system Tyrosine-protein kinase ABL1 (Homo sapiens), P00519 [Q252H]. In words: Inhibition of human phosphorylated ABL1 Q252H mutant expressed in HEK293 cells assessed as residual activity at 1000 nM after 30 mins by Kinomescan method relative to control. The format is cell-based. The method in brief:
(§2)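 Single-point screen at a fixed 1 µM, run within a 456-kinase DiscoveRx KINOMEscan panel. Each kinase's read-out is Percent Control, i.e. signal relative to a control without compound. Hits were scored by a Percent Control < 35 cut-off, and an S(35) selectivity score was calculated across the non-mutant kinases.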

Experiment [11] deals with Fibroblast growth factor receptor 4 (Homo sapiens, UniProt P22455). In words: Inhibition of wild-type human partial length FGFR4 (G402 to E713 residues) expressed in Escherichia coli BL21 assessed as residual activity at 1000 nM after 30 mins by Kinomescan method relative to control.
Experiment [12] addresses Dual specificity protein kinase CLK3 (Homo sapiens) (UniProt P49761). In words: Inhibition of wild-type human full length CLK3 (M1 to R490 residues) expressed in Escherichia coli BL21 assessed as residual activity at 1000 nM after 30 mins by Kinomescan method relative to control. The method in brief:
as §2

For experiment [13], the target named is Serine/threonine-protein kinase OSR1 (Homo sapiens) (UniProt O95747). In words: Inhibition of wild-type human full length OSR1 (M1 to S527 residues) expressed in HEK293 cells assessed as residual activity at 1000 nM after 30 mins by Kinomescan method relative to control. In kind it is cell-based. The method in brief: as §1
The target of experiment [14] is Serine/threonine-protein kinase tousled-like 2 (Homo sapiens) (UniProt Q86UE8). In words: Inhibition of wild-type human partial length TLK2 (E424 to N749 residues) expressed in Escherichia coli BL21 assessed as residual activity at 1000 nM after 30 mins by Kinomescan method relative to control.
Experiment [15] deals with Serine/threonine-protein kinase 38 (Homo sapiens) (UniProt Q15208). In words: Inhibition of wild-type human partial length NDR1 (N33 to E449 residues) expressed in HEK293 cells assessed as residual activity at 1000 nM after 30 mins by Kinomescan method relative to control. The format is cell-based.
The test system of experiment [16] is Phosphatidylinositol 4,5-bisphosphate 3-kinase catalytic subunit alpha isoform (Homo sapiens), P42336 [Q546K]. Nature of the experiment: Inhibition of human partial length PIK3CA Q546K mutant (R108 to N1068 residues) expressed in HEK293 cells assessed as residual activity at 1000 nM after 30 mins by Kinomescan method relative to control. The format is cell-based. The method in brief: as §2

Experiment [17] deals with Serine/threonine-protein kinase MARK1 (Homo sapiens) (UniProt Q9P0L2). Nature of the experiment: Inhibition of wild-type human partial length MARK1 (Q30 to T341 residues) expressed in Escherichia coli BL21 assessed as residual activity at 1000 nM after 30 mins by Kinomescan method relative to control.
The target in experiment [18] is Cyclin-dependent kinase 3 (Homo sapiens) (UniProt Q00526). Nature of the experiment: Inhibition of wild-type human full length CDK3 (M1 to H305 residues) expressed in Escherichia coli BL21 assessed as residual activity at 1000 nM after 30 mins by Kinomescan method relative to control. The method in brief:
as §2

The target of experiment [19] is RAC-alpha serine/threonine-protein kinase (Homo sapiens) (UniProt P31749). In words: Inhibition of wild-type human partial length AKT1 expressed in Escherichia coli BL21 assessed as residual activity at 1000 nM after 30 mins by Kinomescan method relative to control.
The target of experiment [20] is Serine/threonine-protein kinase PLK3 (Homo sapiens) (UniProt Q9H4B4). Nature of the experiment: Inhibition of wild-type human partial length PLK3 (A42 to L334 residues) expressed in HEK293 cells assessed as residual activity at 1000 nM after 30 mins by Kinomescan method relative to control. The format is cell-based.
In experiment [21] the target is Maternal embryonic leucine zipper kinase (Homo sapiens) (UniProt Q14680). Nature of the experiment: Inhibition of wild-type human full length MELK (M1 to V651 residues) expressed in Escherichia coli BL21 assessed as residual activity at 1000 nM after 30 mins by Kinomescan method relative to control. The method in brief:
as §1

Serine/threonine-protein kinase tousled-like 2 (Homo sapiens), sequence (Q86UE8 whole entry, looked up, the tested form may be a part): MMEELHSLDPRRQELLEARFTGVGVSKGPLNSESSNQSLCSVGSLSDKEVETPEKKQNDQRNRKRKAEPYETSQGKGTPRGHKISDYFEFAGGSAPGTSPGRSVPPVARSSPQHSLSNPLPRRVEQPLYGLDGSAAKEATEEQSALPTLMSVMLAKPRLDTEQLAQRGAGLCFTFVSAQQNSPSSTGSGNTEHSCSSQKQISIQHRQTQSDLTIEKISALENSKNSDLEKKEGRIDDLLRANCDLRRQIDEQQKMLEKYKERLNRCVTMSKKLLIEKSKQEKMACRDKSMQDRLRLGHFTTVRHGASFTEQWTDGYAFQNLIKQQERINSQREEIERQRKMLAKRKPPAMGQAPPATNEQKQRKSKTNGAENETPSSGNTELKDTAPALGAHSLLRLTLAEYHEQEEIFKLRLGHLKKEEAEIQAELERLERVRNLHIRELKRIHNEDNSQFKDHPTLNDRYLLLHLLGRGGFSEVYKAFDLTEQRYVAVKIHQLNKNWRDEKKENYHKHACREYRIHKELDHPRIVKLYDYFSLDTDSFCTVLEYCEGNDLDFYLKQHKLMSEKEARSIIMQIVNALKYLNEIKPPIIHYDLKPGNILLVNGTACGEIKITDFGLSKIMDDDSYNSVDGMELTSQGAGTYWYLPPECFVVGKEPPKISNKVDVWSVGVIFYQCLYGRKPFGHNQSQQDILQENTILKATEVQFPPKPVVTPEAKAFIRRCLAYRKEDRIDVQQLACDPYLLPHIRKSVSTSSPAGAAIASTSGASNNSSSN
Tyrosine-protein kinase receptor Tie-1 (Homo sapiens), sequence (P35590 whole entry, the tested form may be a part): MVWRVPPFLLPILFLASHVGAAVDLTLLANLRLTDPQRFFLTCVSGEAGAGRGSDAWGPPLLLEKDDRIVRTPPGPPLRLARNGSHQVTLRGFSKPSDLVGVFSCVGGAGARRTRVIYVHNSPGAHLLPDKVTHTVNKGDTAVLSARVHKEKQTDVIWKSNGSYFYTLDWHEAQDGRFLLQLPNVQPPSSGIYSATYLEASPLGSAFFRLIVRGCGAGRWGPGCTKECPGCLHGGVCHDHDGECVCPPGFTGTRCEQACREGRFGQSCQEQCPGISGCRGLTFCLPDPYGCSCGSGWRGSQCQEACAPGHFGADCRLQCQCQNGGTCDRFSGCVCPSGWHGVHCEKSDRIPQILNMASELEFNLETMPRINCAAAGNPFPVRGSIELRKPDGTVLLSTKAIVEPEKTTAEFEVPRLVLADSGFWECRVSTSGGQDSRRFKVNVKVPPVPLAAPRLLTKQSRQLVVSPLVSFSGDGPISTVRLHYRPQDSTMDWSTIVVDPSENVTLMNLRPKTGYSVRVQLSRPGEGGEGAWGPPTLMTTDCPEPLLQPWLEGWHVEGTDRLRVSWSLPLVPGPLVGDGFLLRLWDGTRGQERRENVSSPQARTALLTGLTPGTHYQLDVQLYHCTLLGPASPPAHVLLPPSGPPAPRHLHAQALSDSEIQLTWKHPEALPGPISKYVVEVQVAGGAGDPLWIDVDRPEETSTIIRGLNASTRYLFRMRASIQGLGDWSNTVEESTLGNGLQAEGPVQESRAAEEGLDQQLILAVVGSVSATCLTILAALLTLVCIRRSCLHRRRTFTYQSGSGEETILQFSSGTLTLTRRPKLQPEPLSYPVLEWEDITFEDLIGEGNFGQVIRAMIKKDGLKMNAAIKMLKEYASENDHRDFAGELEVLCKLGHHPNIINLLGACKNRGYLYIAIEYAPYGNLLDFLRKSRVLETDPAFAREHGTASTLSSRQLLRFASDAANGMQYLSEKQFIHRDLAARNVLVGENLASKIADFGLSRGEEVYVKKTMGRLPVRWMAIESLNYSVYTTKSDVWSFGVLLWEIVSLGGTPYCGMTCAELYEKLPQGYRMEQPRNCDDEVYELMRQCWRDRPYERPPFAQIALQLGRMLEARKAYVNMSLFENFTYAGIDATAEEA
Dual specificity protein kinase CLK3 (Homo sapiens), sequence (P49761 whole entry, looked up, the tested form may be a part): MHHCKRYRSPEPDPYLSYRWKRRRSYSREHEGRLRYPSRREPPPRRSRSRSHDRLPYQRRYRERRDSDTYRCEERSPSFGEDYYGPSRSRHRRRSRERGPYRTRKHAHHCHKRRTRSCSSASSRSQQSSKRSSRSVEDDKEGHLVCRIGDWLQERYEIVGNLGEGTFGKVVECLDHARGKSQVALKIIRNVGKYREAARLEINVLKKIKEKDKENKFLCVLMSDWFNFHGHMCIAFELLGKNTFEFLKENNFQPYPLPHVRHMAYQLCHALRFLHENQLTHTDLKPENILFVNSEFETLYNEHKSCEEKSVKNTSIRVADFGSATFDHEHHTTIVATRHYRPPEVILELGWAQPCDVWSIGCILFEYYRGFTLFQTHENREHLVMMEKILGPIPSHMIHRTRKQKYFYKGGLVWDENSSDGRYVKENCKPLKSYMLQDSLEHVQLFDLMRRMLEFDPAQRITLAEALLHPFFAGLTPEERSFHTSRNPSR
Serine/threonine-protein kinase PLK3 (Homo sapiens), sequence (Q9H4B4 whole entry, looked up, the tested form may be a part): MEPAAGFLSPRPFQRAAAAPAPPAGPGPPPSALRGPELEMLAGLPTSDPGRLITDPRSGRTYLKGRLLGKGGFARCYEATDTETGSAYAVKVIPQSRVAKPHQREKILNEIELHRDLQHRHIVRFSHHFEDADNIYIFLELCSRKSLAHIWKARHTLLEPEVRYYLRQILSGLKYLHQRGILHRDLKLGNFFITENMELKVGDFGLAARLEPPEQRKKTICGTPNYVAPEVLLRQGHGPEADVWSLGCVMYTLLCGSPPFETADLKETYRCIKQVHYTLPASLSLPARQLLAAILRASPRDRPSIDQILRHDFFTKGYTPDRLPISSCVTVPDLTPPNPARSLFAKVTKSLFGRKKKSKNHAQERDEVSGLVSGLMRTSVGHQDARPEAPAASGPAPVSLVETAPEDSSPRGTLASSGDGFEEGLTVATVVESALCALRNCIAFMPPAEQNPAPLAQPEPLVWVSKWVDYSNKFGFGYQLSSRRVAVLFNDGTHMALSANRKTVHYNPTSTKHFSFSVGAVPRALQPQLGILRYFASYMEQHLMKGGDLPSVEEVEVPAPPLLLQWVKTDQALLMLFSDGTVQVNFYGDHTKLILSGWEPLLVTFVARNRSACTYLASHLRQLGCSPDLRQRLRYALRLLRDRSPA
RAC-alpha serine/threonine-protein kinase (Homo sapiens), sequence (P31749 whole entry, the tested form may be a part): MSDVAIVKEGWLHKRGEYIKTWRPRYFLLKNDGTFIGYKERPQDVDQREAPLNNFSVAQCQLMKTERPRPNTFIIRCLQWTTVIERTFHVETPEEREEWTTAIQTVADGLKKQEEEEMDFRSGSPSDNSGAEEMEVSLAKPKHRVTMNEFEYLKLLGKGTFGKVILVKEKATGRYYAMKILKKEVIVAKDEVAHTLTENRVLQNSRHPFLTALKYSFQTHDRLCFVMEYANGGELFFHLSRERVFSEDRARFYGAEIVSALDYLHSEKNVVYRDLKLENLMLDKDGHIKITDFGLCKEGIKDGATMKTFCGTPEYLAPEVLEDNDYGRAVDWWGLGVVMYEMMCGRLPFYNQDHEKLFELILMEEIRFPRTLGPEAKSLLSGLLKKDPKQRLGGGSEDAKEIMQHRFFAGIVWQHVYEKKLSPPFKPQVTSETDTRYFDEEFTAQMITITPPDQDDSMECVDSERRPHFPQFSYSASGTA
Serine/threonine-protein kinase OSR1 (Homo sapiens), sequence (O95747 2-527 limits assumed): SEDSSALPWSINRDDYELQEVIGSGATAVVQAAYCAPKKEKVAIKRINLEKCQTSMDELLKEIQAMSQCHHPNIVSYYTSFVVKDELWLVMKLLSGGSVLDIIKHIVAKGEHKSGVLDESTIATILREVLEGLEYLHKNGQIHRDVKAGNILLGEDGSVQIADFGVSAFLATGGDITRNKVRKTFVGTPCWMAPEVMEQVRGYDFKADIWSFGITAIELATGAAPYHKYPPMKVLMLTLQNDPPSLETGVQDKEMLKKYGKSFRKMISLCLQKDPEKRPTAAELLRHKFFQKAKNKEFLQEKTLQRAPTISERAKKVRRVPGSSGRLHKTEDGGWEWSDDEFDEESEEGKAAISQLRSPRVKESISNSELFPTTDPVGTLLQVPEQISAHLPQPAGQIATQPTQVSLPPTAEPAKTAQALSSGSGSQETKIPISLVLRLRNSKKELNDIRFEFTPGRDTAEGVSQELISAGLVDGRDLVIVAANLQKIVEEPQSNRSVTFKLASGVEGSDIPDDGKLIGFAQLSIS
NUAK family SNF1-like kinase 2 (Homo sapiens), sequence (Q9H093 whole entry, the tested form may be a part): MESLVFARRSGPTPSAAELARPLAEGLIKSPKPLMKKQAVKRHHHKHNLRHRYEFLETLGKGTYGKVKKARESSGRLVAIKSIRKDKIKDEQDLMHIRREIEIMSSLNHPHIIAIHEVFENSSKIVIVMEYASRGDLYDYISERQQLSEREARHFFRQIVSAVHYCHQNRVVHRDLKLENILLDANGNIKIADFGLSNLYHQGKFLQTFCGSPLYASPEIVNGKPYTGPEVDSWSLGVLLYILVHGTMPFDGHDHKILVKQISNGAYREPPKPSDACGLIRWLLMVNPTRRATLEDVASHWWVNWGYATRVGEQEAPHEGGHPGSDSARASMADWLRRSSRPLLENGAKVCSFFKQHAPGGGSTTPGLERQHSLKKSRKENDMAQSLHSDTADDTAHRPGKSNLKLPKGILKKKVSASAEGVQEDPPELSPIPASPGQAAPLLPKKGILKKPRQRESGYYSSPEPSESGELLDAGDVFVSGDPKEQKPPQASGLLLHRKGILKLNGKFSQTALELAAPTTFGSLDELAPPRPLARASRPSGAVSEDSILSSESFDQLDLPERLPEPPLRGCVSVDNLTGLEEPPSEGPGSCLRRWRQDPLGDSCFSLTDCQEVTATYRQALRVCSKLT
Cyclin-dependent kinase 3 (Homo sapiens), sequence (Q00526 whole entry, looked up, the tested form may be a part): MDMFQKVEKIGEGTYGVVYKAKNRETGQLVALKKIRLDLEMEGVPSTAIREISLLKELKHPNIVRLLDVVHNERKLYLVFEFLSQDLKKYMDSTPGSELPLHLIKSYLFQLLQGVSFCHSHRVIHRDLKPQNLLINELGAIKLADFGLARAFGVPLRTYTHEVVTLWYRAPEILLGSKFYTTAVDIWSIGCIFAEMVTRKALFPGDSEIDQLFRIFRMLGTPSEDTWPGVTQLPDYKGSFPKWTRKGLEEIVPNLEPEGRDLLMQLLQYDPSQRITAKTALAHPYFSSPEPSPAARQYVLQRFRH

On to `COc1cc(OC)c(Cl)c(N2Cc3cnc(Nc4ccc(F)cc4)nc3N(C3CCN(C(=O)/C=C/CN(C)C)CC3)C2=O)c1Cl`, for which the Activity in experiment [1] is 100%; in experiment [2], 87%; in experiment [3], 98%; in experiment [4], 37%; in experiment [5], 19%; in experiment [6] it was 91%. For the same molecule, the Activity is 100% in experiment [7]; 99% in experiment [8]; 89% in experiment [9]; 31% in experiment [10]; 1% in experiment [11]; 100% in experiment [12]. The Activity worked out at 100% in [13]; 96% in experiment [14]; 100% in experiment [15]; 98% in experiment [16]; 99% in experiment [17]; 97% in experiment [18]. Further, the figures for the Activity in [19], in [20] and in experiment [21] were 88%, 99% and 100%, respectively.
